UPR XBP1 act = adaptive UPR (XBP1) activation. CHO-XBP1 luciferase reporter, IRE1-XBP1 UPR activation, luminescence; percent of tunicamycin response, DMSO as zero. activation, % at 20 µM. 0.33% of 330,000 active;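 active = versus positive control, 20 µM dose yields 30% or more activation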;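 also: 100% = tunicamycin at 10 µg/mL and 0% = DMSO only wells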
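Material: CHO cell line with stable XBP1 luciferase reporter; buffer or medium: F12 medium containing 10% fetal bovine serum; compound: single point, 20 µM final compound, 1% DMSO; incubation: 6 h treatment, 37 °C; measured by: glow luminescence from Steady-Glo reagent; evaluation: activation, % of tunicamycin; control set: tunicamycin high, DMSO low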
TMEM16A act = mouse TMEM16A channel activation, primary screen | 0.3% of 340,000 active | B-score at 10 µM | Q8BHY3 | HEK293 TMEM16A/YFP-H148Q/I152L, iodide quench fluorescence; active compounds read low | AID 623877;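 active = fluorescence-ratio B-score plate-corrected deviation score at least 3 library SD below zero, with starting fluorescence score within 5 deviations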;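 also: channel opened by trigger with iodide after compound preincubation; score built on the fluorescence ratio of max minus min over baseline; more negative score means more quench and so TMEM16A activation or potentiation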
ANO1 block = inhibitors of mouse TMEM16A calcium-activated chloride channel; normalized B-score (activity score, 25-100; higher = stronger inhibition) at 10 µM; HEK293 TMEM16A/YFP iodide influx fluorescence, ionomycin; 1.2% of 310,000 active; AID 588511;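 active = ratio plate-corrected score three or more library SD toward inhibition, starting fluorescence score within five deviations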;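 also: score derived from kinetic fluorescence span divided by baseline fluorescence per well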
CHOP UPR activ = apoptotic UPR (CHOP) activation. CHO-CHOP luciferase reporter, luminescence; percent of tunicamycin response over DMSO baseline. activation, % at 10 µM. 0.34% of 330,000 active;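 active = at 10 µM dose, activation of 40% or more, normalized to positive control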;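 also: 100% = tunicamycin at 10 µg/mL and 0% = DMSO alone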
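Dosing – one dose, 10 µM in 0.5% DMSO · System – CHO-CHOP cells, stable luciferase reporter of PERK-eIF2a-CHOP signalling · Input – 500 cells/well · Control set – tunicamycin 10 µg/mL final as positive, DMSO-only wells as negative · Timing – 6 h compound treatment, 37 °C · Measure – % activation vs tunicamycin · Technique – luminescence read with Steady-Glo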
Hep lipid drop = modulators of hepatic lipid droplet formation; AID 1656; inhibition, % at 6.5 µM; 0.4% of 240,000 active; AML12 mouse hepatocytes, oleate lipid droplets, BODIPY imaging;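 active = lipid droplet intensity inhibited by at least 50%, with more than 500 cells counted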
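Material – mouse AML12 hepatocyte cell line, fixed after treatment · Compound dosing – one dose, 6.5 µM compound · Times – compound with oleate, overnight · Measured by – Image-based BODIPY and DAPI two-channel analysis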
CHOP inhibitor = blocks CHOP induction under ER stress. CHO-K1 CHOP-promoter luciferase, tunicamycin-induced, 15-18 h. inhibition, % at 10 µM. 3.8% of 220,000 active. AID 2732;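 active = compounds that reduced the stress-induced luciferase reporter signal by more than about 70% of percent inhibition, limit read from the data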;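 also: 0% = tunicamycin plus vehicle and 100% = wells without tunicamycin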
* = called active by the depositor; i = inactive; . = not tested or not shown. In the library only some 4.2% were active in any assay of this set; here they are far more common.

SMILES	UPR XBP1 act	TMEM16A act	ANO1 block	CHOP UPR activ	Hep lipid drop	CHOP inhibitor
CCOc1ccc(S(=O)(=O)N(CC(=O)NCc2cccnc2)c2ccc(F)cc2)cc1	2.0	i	i	1.3	-9.8	.
CC1(C)Cc2ccccc2-c2nnc(SCC(=O)N3CCc4ccccc43)n21	1.6	.	i	-0.3	33.4	76.7*
CCOC(=O)C1(Cc2ccc(OC)cc2)CCN(C(=O)c2cc(C)on2)CC1	-0.5	i	i	2.8	-3.4	.
Cc1ccc(C)c(NS(=O)(=O)c2ccc3c(c2)Cc2cc(S(=O)(=O)Nc4cc(C)ccc4C)ccc2-3)c1	.	i	i	.	8.6	83.0*
CCN(CC)S(=O)(=O)c1ccc(C)c(C)c1	1.0	i	i	-1.5	-1.4	5.0
Cc1ccc(NC(=O)COc2ccccc2C(N)=O)cc1S(=O)(=O)N1CCCCCC1	-1.4	i	.	4.0	.	.
CCOC(=O)c1cnn(-c2sc(C(=O)OCC)c(C)c2C(=O)OCC)c1N	2.1	i	100*	1.3	.	.
O=C(/C=C/c1ccc2ccccc2n1)N1CCN(S(=O)(=O)c2ccccc2F)CC1	-3.8	i	i	1.5	15.7	70.4*
Oc1ccc(N=Nc2n[nH]c(-c3ccc(Cl)cc3)n2)cc1	-4.0	i	i	5.2	.	75.2*
O=C(Nc1ccc(OC(F)(F)F)cc1)Nc1cccc([N+](=O)[O-])c1	11.0	i	i	4.5	17.0	105.8*
O=C(O)CCNC(=O)/C(=C/C=C/c1ccccc1)NC(=O)c1ccccc1	-4.2	i	i	-0.9	-9.2	73.8*
COC(=O)Oc1ccc(/C=N/NC(=O)CSCc2ccc(Cl)cc2)cc1OC	-1.1	i	i	-1.3	-42.8	78.3*
N#Cc1ccc(NC(=S)NC(=O)C2CCCCC2)cc1	-2.2	i	.	4.0	.	.
CC(NC(=O)CN1CCN(S(=O)(=O)c2ccc(Br)cc2)CC1)c1ccccc1 (stereo not given)	1.2	i	i	0.3	.	.
Cc1[nH]c(=O)[nH]c(=O)c1S(=O)(=O)N1CCCC(C(=O)N2CCN(c3cccc(C(F)(F)F)c3)CC2)C1 (stereo not given)	0.3	i	i	-2.6	0.0	8.0
COc1cc(OC)c(-c2nc3ccccc3s2)cc1OC	-2.0	i	i	0.6	3.3	72.4*
Cc1nc2scc(-c3ccc(C(C)(C)C)cc3)c2c(=O)n1N	2.5	i	i	0.7	12.3	76.4*
O=C1C2ON(c3ccccc3)C(c3ccccc3F)C2C(=O)N1c1ccccc1 (stereo not given)	2.3	i	i	-1.2	.	80.1*
CC(=O)OC(C)[C@H]1CC[C@H]2[C@@H]3CC[C@H]4C[C@@H](OC(C)=O)CC[C@]4(C)C3=CC[C@]12C (stereo not given in full)	2.0	i	i	-3.0	.	.
CCOC(=O)N1CCN(C(=O)CNS(=O)(=O)c2cccs2)CC1	3.8	i	i	1.5	.	-0.4
N#C/C(=C(/O)c1ccc2c(c1)OCO2)c1nc2cc(C(F)(F)F)ccc2s1	-3.8	i	100*	0.5	-27.5	.
O=C(COc1cccc(F)c1)Nc1nc(-c2ccncc2)cs1	-1.5	i	.	0.6	.	.
CCCn1c(=O)c(C(=O)N/N=C/c2ccc(F)cc2)c(O)c2ccccc21	-3.5	i	i	-1.1	-11.9	44.4
Cc1ccc(NC(=S)N/N=C/c2ccc(Cl)c([N+](=O)[O-])c2)cc1	-0.3	i	i	0.2	0.7	79.8*
O=C(/C=C/c1c[nH]c2ccccc12)c1cccc2ccccc12	1.2	i	i	2.7	-1.0	87.0*
O=C1N=c2ccccc2=C1c1sc(=S)n(NC(=O)c2ccccc2)c1O	-1.5	i	i	-0.7	13.2	94.2*
N#Cc1cc(C(=O)c2cc(Cl)ccc2O)cn(-c2ccccc2)c1=O	-1.8	i	i	-1.2	-25.7	14.4
Cn1c(N)c(-c2ccccc2)c2ccc([N+](=O)[O-])cc2c1=O	-1.8	i	i	-1.1	-0.1	.
CCN(CC)S(=O)(=O)c1ccc2oc(C(=O)O)c(C)c2c1	-0.8	i	i	-0.1	-2.1	17.1
O=C(NCCc1ccccn1)c1cc(-c2ccccc2Cl)nc2ccccc12	0.9	i	i	0.6	1.8	12.8

Bioassay records: PubChem, several laboratories
